Measured values: ChEMBL document CHEMBL1153368, “Benzophenone-N-ethyl piperidine ether analogues--synthesis and efficacy as anti-inflammatory agent” (Bioorg Med Chem Lett, 2009)
Active and inactive are the calls of the source. The calls are words filed in the database; no cut-off is given here.

What was measured:
[1] = species: Mus musculus; experiment: animal or person; conditions: Albino, po, read-out: INH
[2] = tested on: Mus musculus; experiment: Toxicity in carrageenan treated Albino mouse liver assessed as fatty change at 100 mg/kg, po administered 1 hr before carrageenan challenge measured after 4 hrs by hematoxilen eosine staining; format: organism-based; parameters: dose 100 mg/kg, route oral; conditions: in vivo
Outline: (§1)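 Mice given oral doses suspended in 0.5% CMC (vehicle controls) for the carrageenan paw edema experiment. Animals sacrificed 4 h after the paw edema experiments. Liver, stomach and kidneys removed and fixed in 10% formalin, then sections scored microscopically for kidney edema and mononuclear cell infiltration, gastritis/ulceration, and liver fatty change, acute hepatitis/spotty necrosis and cholestasis.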

[3] = tested on: Mus musculus; experiment: Toxicity in carrageenan treated Albino mouse liver assessed as cholestasis at 100 mg/kg, po administered 1 hr before carrageenan challenge measured after 4 hrs by hematoxilen eosine staining; format: organism-based; parameters: dose 100 mg/kg, route oral; conditions: in vivo
Outline: as §1

[4] = tested on: Mus musculus; experiment: Antiinflammatory activity in Albino mouse assessed as inhibition of carrageenan-induced foot paw edema at 100 mg/kg, po administered 1 hr before carrageenan challenge measured after 2 hrs; format: functional
Outline: (§2)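 Fasted mice (water free) dosed orally with suspensions in 0.5% CMC; controls received vehicle only. Right hind paw thickness measured with a dial gauge 1 h after dosing, then carrageenan-induced edema re-measured 2 h later. Effect expressed as percent inhibition of edema versus control; mean of n = 6.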

[5] = tested on: Mus musculus; experiment: Antiinflammatory activity against carrageenan-induced inflammation in Albino mouse air ppouch model assessed as number of polymorphonuclear leukocytes infiltration at 100 mg/kg, po administered 1 hr before carrageenan challenge measured after 4 hrs by air pouch test; format: functional
Outline: (§3)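 Mice housed in groups of six, food withdrawn the day before with water free. Dosing by oral gavage in 0.5% CMC, with vehicle-only controls. Air pouch made by sc injection of 1 ml air over 3 days. On day 3, 1 ml of 10 mg/ml carrageenan (heat-sterilized, held at 37 °C) injected into the pouch, 1 h after dosing. Killed 4 h later; pouch lavaged with 3 ml PBS-heparin, spun 2000 rpm 15 min 4 °C, PMNL counted by Coulter Counter; n = 6.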

[6] = tested on: Mus musculus; experiment: Toxicity in carrageenan treated Albino mouse kidney assessed as edema at 100 mg/kg, po administered 1 hr before carrageenan challenge measured after 4 hrs by hematoxilen eosine staining; format: organism-based; parameters: dose 100 mg/kg, route oral; conditions: in vivo
Outline: as §1

[7] = tested on: Mus musculus; experiment: Toxicity in carrageenan treated Albino mouse kidney assessed as […] mononuclear lymphocytes at 100 mg/kg, po administered 1 hr before carrageenan challenge measured after 4 hrs by hematoxilen eosine staining; format: organism-based; parameters: dose 100 mg/kg, route oral; conditions: in vivo
Outline: as §1

[8] = tested on: Mus musculus; experiment: Toxicity in carrageenan treated Albino mouse stomach assessed as gastric ulcer at 100 mg/kg, po administered 1 hr before carrageenan challenge measured after 4 hrs by hematoxilen eosine staining; format: organism-based; parameters: dose 100 mg/kg, route oral; conditions: in vivo
Outline: as §1

[9] = tested on: Mus musculus; experiment: Toxicity in carrageenan treated Albino mouse liver assessed as acute hepatitis at 100 mg/kg, po administered 1 hr before carrageenan challenge measured after 4 hrs by hematoxilen eosine staining; format: organism-based; parameters: dose 100 mg/kg, route oral; conditions: in vivo
Outline: as §1

[10] = tested on: Mus musculus; experiment: Toxicity in carrageenan treated Albino mouse stomach assessed as gastric ulcer at 10 mg/kg, po administered 1 hr before carrageenan challenge measured after 4 hrs by hematoxilen eosine staining; format: organism-based; parameters: dose 10 mg/kg, route oral; conditions: in vivo
Outline: as §1

[11] = tested on: Mus musculus; experiment: Toxicity in carrageenan treated Albino mouse liver assessed as cholestasis at 10 mg/kg, po administered 1 hr before carrageenan challenge measured after 4 hrs by hematoxilen eosine staining; format: organism-based; parameters: dose 10 mg/kg, route oral; conditions: in vivo
Outline: as §1

[12] = tested on: Mus musculus; experiment: Antiinflammatory activity in Albino mouse assessed as inhibition of carrageenan-induced foot paw edema at 10 mg/kg, po administered 1 hr before carrageenan challenge measured after 2 hrs; format: functional
Outline: as §2

[13] = tested on: Mus musculus; experiment: Antiinflammatory activity against carrageenan-induced inflammation in Albino mouse air ppouch model assessed as number of polymorphonuclear leukocytes infiltration at 10 mg/kg, po administered 1 hr before carrageenan challenge measured after 4 hrs by air pouch test; format: functional
Outline: as §3

## COc1ccc2cc([C@H](C)C(=O)O)ccc2c1 [NAPROXEN]
[1]
  inhibition in vivo at 30 mg/kg: 66.9%

## Cc1cc(C(=O)c2ccc(Cl)cc2Cl)ccc1OCCN1CCCCC1
[2]
  Activity: Non-toxic
[3]
  Activity: Non-toxic
[4]
  inhibition in vivo at 100 mg/kg: 68.7%
[5]
  Activity: 30.15 ×10⁵ /cm'3
[6]
  Activity: Non-toxic
[7]
  Activity: Non-toxic
[8]
  Activity: Non-toxic

## Cc1cc(C(=O)c2ccccc2)ccc1OCCN1CCCCC1
[4]
  inhibition in vivo at 100 mg/kg: 22.4%
[5]
  Activity: 95.25 ×10⁵ /cm'3
[6]
  Activity: Non-toxic
[7]
  Activity: Non-toxic

## Cc1cc(C(=O)c2ccccc2C)ccc1OCCN1CCCCC1
[4]
  inhibition in vivo at 100 mg/kg: 35.6%
[5]
  Activity: 69.51 ×10⁵ /cm'3
[6]
  Activity: Non-toxic
[7]
  Activity: Non-toxic
[8]
  Activity: Non-toxic

## COc1ccc(C(=O)c2ccc(OCCN3CCCCC3)c(C)c2)cc1
[2]
  Activity: Non-toxic
[3]
  Activity: Non-toxic
[4]
  inhibition in vivo at 100 mg/kg: 51.4%
[5]
  Activity: 56.26 ×10⁵ /cm'3
[6]
  Activity: Non-toxic
[7]
  Activity: Non-toxic

## Cc1cc(C(=O)c2cccc(Cl)c2)ccc1OCCN1CCCCC1
[3]
  Activity: Non-toxic
[4]
  inhibition in vivo at 100 mg/kg: 51.4%
[5]
  Activity: 56.26 ×10⁵ /cm'3
[6]
  Activity: Non-toxic
[8]
  Activity: Non-toxic

## Cc1cc(C(=O)c2ccc(F)cc2)ccc1OCCN1CCCCC1
[2]
  Activity: Non-toxic
[9]
  Activity: Non-toxic
[3]
  Activity: Non-toxic
[4]
  inhibition in vivo at 100 mg/kg: 60.6%
[5]
  Activity: 32.41 ×10⁵ /cm'3
[6]
  Activity: Non-toxic
[7]
  Activity: Non-toxic
[8]
  Activity: Non-toxic

## COc1ccc2c(c1)c(CC(=O)O)c(C)n2C(=O)c1ccc(Cl)cc1 [INDOMETHACIN]
[10]
  Activity: Toxic
[11]
  Activity: Non-toxic
[12]
  inhibition in vivo at 10 mg/kg: 32.1%
[13]
  Activity: 68.81 ×10⁵ /cm'3

## CCCCC1C(=O)N(c2ccccc2)N(c2ccccc2)C1=O [PHENYLBUTAZONE]
[4]
  inhibition in vivo at 100 mg/kg: 53.3%
[5]
  Activity: 53.28 ×10⁵ /cm'3

## Cc1cc(C(=O)c2ccc(Br)cc2)ccc1OCCN1CCCCC1
[2]
  Activity: Non-toxic
[9]
  Activity: Non-toxic
[3]
  Activity: Non-toxic
[4]
  inhibition in vivo at 100 mg/kg: 67.5%
[5]
  Activity: 31.75 ×10⁵ /cm'3
[6]
  Activity: Non-toxic
[7]
  Activity: Non-toxic
[8]
  Activity: Non-toxic

## Cc1cc(C(=O)c2ccccc2Br)ccc1OCCN1CCCCC1
[2]
  Activity: Non-toxic
[9]
  Activity: Non-toxic
[3]
  Activity: Non-toxic
[4]
  inhibition in vivo at 100 mg/kg: 51.4%
[5]
  Activity: 56.25 ×10⁵ /cm'3
[6]
  Activity: Non-toxic
[7]
  Activity: Non-toxic

## Cc1cccc(C(=O)c2ccc(OCCN3CCCCC3)c(C)c2)c1
[9]
  Activity: Non-toxic
[3]
  Activity: Non-toxic
[4]
  inhibition in vivo at 100 mg/kg: 15.4%
[5]
  Activity: 104.76 ×10⁵ /cm'3
[6]
  Activity: Non-toxic

## Cc1ccc(C(=O)c2ccc(OCCN3CCCCC3)c(C)c2)cc1
[2]
  Activity: Non-toxic
[3]
  Activity: Non-toxic
[4]
  inhibition: inactive
[6]
  Activity: Non-toxic
[7]
  Activity: Non-toxic
[8]
  Activity: Non-toxic
